Data from ChEMBL document CHEMBL1667863, “Amino-benzosuberone: a novel warhead for selective inhibition of human aminopeptidase-N/CD13” (Bioorg Med Chem, 2011).
Where a name gives a salt, the structure may show the parent alone. Active and inactive are the calls of the source. The calls are words filed in the database; no cut-off is given here.

Experiments:
[1] = target: T1, Cytosol aminopeptidase (Bos taurus, UniProt P00727); assay: Inhibition of bovine lens cytosolic leucine aminopeptidase by Dixon plot analysis; parameters: species or system Lens of camera-type eye
T1 sequence (P00727 whole entry): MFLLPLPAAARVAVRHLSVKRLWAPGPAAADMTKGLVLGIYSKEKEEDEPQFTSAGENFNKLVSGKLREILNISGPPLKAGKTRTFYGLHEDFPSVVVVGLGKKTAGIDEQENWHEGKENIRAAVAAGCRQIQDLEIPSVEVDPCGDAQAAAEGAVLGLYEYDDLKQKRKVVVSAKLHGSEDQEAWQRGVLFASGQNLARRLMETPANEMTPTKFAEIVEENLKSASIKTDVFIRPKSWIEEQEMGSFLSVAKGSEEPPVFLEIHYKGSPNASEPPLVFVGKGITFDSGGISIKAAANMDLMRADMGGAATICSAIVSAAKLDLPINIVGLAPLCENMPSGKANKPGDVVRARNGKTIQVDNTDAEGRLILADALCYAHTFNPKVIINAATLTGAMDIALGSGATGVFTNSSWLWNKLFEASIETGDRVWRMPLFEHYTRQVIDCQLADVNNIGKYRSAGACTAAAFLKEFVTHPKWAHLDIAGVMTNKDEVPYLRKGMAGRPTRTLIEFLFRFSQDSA
How it was run: (§1)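 Compounds tested as racemates; IC50 obtained from Dixon plots, with substrate set at the Km of each enzyme.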

[2] = target: T2, Leukotriene A-4 hydrolase (Homo sapiens, UniProt P09960); assay: Inhibition of aminopeptidase activity of human leukotriene A4 hydrolase by Dixon plot analysis; how it was run: as §1
T2 sequence (P09960 whole entry): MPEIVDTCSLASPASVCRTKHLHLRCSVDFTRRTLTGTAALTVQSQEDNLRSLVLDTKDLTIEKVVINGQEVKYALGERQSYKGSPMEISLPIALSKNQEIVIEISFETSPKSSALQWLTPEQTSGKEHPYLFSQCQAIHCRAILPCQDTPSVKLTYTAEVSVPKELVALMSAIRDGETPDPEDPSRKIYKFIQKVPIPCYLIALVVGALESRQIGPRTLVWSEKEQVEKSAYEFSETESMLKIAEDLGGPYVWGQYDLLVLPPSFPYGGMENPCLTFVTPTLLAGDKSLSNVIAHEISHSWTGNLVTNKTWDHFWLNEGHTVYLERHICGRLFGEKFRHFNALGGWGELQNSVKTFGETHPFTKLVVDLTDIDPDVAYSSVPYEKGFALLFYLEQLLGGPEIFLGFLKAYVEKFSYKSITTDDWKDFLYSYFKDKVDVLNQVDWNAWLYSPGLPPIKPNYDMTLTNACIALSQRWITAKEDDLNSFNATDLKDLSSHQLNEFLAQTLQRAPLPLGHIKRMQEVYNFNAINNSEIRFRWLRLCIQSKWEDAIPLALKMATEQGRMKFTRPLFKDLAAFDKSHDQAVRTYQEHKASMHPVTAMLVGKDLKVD

[3] = Inhibition of Aeromonas proteolytica aminopeptidase by Dixon plot analysis; parameters: species or system Vibrio proteolyticus; how it was run: as §1
[4] = target: Aminopeptidase N (Homo sapiens, UniProt P15144); assay: Inhibition of human aminopeptidase N by Dixon plot analysis
Sequence of Aminopeptidase N (P15144 whole entry): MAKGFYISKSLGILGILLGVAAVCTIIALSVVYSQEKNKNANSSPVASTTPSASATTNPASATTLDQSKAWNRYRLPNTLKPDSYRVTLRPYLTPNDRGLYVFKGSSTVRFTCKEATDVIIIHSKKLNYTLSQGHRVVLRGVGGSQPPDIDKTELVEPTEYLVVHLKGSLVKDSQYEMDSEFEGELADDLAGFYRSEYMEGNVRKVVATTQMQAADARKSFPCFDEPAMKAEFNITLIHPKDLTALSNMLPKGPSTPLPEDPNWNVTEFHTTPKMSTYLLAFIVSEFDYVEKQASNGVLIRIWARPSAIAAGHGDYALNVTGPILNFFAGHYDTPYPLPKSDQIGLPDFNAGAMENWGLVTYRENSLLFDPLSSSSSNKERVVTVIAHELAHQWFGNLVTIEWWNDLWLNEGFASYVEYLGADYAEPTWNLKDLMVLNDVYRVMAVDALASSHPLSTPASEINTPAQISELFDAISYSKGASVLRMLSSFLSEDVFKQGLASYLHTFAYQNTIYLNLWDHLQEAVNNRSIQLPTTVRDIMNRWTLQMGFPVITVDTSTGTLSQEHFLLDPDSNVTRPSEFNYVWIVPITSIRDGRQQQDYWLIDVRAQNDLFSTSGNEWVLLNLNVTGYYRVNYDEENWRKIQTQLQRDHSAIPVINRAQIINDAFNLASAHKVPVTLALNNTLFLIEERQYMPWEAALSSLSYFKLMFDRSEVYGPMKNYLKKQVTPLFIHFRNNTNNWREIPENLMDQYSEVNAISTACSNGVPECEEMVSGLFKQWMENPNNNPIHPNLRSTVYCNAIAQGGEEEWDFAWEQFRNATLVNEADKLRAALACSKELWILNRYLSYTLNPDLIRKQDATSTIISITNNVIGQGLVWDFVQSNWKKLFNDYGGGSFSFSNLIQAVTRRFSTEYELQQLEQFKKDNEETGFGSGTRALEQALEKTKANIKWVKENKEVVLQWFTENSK

[5] = target: T3, Aminopeptidase N (Sus scrofa) (UniProt P15145); assay: Inhibition of porcine kidney aminopeptidase N at 2 uM after 8 hrs
T3 sequence (whole entry): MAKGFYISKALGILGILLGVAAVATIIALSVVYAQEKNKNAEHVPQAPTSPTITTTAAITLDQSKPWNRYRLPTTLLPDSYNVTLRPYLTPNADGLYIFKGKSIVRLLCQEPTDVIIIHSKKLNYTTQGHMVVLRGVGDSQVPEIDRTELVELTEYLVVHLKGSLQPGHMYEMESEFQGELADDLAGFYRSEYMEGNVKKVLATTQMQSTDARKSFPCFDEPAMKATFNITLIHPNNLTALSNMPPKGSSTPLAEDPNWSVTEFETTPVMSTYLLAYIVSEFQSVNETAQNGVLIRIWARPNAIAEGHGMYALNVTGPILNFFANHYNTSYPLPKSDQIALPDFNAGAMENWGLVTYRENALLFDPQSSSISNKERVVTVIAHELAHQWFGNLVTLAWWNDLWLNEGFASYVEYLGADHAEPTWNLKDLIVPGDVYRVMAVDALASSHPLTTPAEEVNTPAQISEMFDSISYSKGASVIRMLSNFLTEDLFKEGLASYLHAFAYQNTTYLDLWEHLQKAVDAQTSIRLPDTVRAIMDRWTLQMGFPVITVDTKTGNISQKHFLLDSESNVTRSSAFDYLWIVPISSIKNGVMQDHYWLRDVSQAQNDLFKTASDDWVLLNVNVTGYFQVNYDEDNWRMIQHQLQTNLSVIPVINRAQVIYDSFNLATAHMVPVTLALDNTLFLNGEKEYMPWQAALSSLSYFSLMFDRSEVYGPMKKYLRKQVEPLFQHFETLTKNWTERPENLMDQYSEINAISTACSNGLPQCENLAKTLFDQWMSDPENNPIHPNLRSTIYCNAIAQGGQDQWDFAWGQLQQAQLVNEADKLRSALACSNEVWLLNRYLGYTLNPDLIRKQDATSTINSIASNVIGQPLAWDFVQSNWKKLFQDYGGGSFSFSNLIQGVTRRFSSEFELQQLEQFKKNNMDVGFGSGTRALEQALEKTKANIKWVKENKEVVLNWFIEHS
How it was run: (§2)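 Porcine kidney APN (3 milliunits, added to start the reaction) in 20 mM Tris-HCl pH 7.5 at 25 °C; substrate leucine-para-nitroanilide 0.2 mM; para-nitroaniline release followed at 405 nm for up to 10 h; inhibitor at 2 µM; velocities compared with a no-inhibitor control.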

[6] = Chemical stability of the compound; type: physicochemical
[7] = target: T3, Aminopeptidase N (Sus scrofa); assay: Inhibition of porcine kidney aminopeptidase N at 2 uM after 1 hr; how it was run: as §2

| SMILES | IC50 [1] [µM] | IC50 [2] [µM] | IC50 [3] [µM] | IC50 [4] [µM] | Ki [4] [µM] | inhibition [5] | Stability [6] | inhibition [7] [%] |
| --- | --- | --- | --- | --- | --- | --- | --- | --- |
| NC1C(=O)Cc2ccccc21 (configuration not stated) | > 1000 | > 1000 | 150 | – | – | – | – | – |
| NC1Cc2ccccc2CCC1=O (configuration not stated) | > 1000 | > 1000 | > 1000 | > 1000 | – | – | – | – |
| NC1CCCCCC1=O (configuration not stated) [2-AMINOCYCLOHEPTANONE HYDROCHLORIDE] | > 100 | – | 350 | 310 | – | – | – | – |
| Cl.NC1CCc2ccccc2CC1=O (configuration not stated) | > 1000 | > 1000 | 900 | – | 1 | 60% | Stable | – |
| CC(C)C[C@H](NC(=O)[C@@H](O)[C@H](N)Cc1ccccc1)C(=O)O [UBENIMEX] | – | – | 0.0016 | – | – | – | – | – |
| N[C@H]1CCc2ccccc2C[C@H]1O (relative stereo) | > 1000 | – | > 1000 | – | – | – | – | – |
| NC1Cc2ccccc2CC1=O (configuration not stated) | – | > 1000 | 130 | – | – | inactive | – | 60 |
| NC1CCc2ccccc2C/C1=N/O (configuration not stated) | > 1000 | > 1000 | 15 | 110 | – | – | – | – |
